Reference: ChEMBL document CHEMBL1152251, “Preparation of (4,4-difluoro-1,2,3,4-tetrahydro-5H-1-benzazepin-5-ylidene)acetamide derivatives as novel arginine vasopressin V(2) receptor agonists” (Bioorg Med Chem, 2008)
The source made the active and inactive calls. The calls are words filed in the database; no cut-off is given here.

Experiments:
Vasopressin V2 receptor [1] = biological target: T1, Vasopressin V2 receptor (Homo sapiens, UniProt P30518); test: Agonist activity at human vasopressin V2 receptor expressed in CHO cells assessed as cAMP accumulation by HTRF assay; assay type: functional, cell-based
T1 sequence (P30518 whole entry): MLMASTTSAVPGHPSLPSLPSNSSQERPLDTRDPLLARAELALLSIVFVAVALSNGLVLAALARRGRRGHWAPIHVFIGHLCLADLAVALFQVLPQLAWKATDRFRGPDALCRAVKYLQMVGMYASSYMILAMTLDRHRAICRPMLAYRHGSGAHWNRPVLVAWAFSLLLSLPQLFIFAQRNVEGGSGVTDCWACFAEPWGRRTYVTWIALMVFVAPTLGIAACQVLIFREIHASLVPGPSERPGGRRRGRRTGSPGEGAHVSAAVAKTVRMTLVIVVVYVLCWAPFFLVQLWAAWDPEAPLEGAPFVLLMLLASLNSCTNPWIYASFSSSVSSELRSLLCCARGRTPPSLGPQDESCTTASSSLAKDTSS
In short: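 Cells kept in α-MEM with 10% FBS, penicillin/streptomycin and 0.1% amethopterin at 37 °C, 5% CO₂, grown to subconfluence, then serum-starved 24 h. Medium changed to α-MEM with 1 mmol/L IBMX and 0.1% BSA, compound added for 10 min at 37 °C. Lysis in PBS/0.2% Triton X-100, cAMP read by HTRF. Triplicate.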

Vasopressin V2 receptor [2] = biological target: T1, Vasopressin V2 receptor; test: Intrinsic activity at human vasopressin V2 receptor expressed in CHO cells assessed as cAMP accumulation by HTRF assay relative to arginine vasopressin; assay type: functional, cell-based
Vasopressin V2 receptor [3] = biological target: T1, Vasopressin V2 receptor; test: Displacement of [3H]vasopressin from human vasopressin V2 receptor expressed in CHO cells by microplate scintillation counting; assay type: cell-based
Vasopressin V2 receptor [4] = biological target: Vasopressin V2 receptor (Rattus norvegicus, UniProt Q00788); test: Displacement of [3H]vasopressin from rat vasopressin V2 receptor expressed in CHO cells by microplate scintillation counting; assay type: cell-based
Vasopressin V2 receptor (Rattus norvegicus, UniProt Q00788), sequence (Q00788 whole entry): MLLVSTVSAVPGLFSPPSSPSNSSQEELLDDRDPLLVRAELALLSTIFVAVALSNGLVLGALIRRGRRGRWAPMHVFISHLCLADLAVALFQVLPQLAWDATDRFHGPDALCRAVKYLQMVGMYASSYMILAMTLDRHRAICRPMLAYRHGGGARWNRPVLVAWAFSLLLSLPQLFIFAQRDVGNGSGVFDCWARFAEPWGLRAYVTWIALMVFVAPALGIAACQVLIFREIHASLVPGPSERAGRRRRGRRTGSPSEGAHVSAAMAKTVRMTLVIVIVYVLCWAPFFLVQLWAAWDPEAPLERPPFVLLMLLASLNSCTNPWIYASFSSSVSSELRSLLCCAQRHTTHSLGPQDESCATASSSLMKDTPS

Row | Compound | EC50 (Vasopressin V2 receptor [1]) | Activity (Vasopressin V2 receptor [2]) | Ki (Vasopressin V2 receptor [3]) | Ki (Vasopressin V2 receptor [4]) | Activity (Vasopressin V2 receptor [1])
1 | CCc1ccn(-c2ccc(C(=O)N3CCC(F)(F)/C(=C\C(=O)NCc4ccccn4)c4ccccc43)c(Cl)c2)n1 | > 10000 nM | 86.8% | 21 nM |  | 
2 | Cc1ccn(-c2ccc(C(=O)N3CCC(F)(F)/C(=C\C(=O)NCc4ccccn4)c4ccccc43)c(Cl)c2)n1 |  |  |  | 19 nM | 
3 | CN1CCN(c2ccc(C(=O)N3CCC(F)(F)/C(=C\C(=O)NCc4ccccn4)c4ccccc43)c(Cl)c2)CC1 | > 10000 nM | 35.5% | 170 nM |  | 
4 | CC(C)c1ccn(-c2ccc(C(=O)N3CCC(F)(F)/C(=C\C(=O)NCc4ccccn4)c4ccccc43)c(Cl)c2)n1 | > 10000 nM | 4.9% | 18 nM |  | 
5 | O=C(/C=C1/c2ccccc2N(C(=O)c2ccc(NC(=O)c3ccccc3-c3ccccc3)cc2)CCC1(F)F)NCc1ccccn1 |  |  |  | 0.4 nM | inactive
